Test results from paper PMC2756606 (Organic letters, 2009).
Read-outs that look alike come from different tables or passages of the source.

Legend:
[1] = system: HCT116/δOR and parental HCT116 tumors in SCID mice; type: in vivo, mouse; details: 10 μg i.v. (tail vein), 15 min post-injection, not shown
[2] = biological target: δOR (δ-opioid receptor) in HCT116 colon carcinoma cells engineered to express the δOR (Homo sapiens, UniProt P41143); test: competitive binding assay, time-resolved fluorescence; details: TRF competitive binding; HCT116 cells expressing δOR
In short: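 Purified test compounds were run in a competition format on whole HCT116 colon carcinoma cells engineered to express δOR. Ki was derived from a fitted competition curve, with R2 reported for the fit.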

[3] = system: mouse-isolated vas deferens, δ-opioid receptor (antagonism of δ-agonist DPDPE); test: mouse-isolated vas deferens; type: biochemical; details: MVD assay against δ-agonist DPDPE; n=8
[4] = biological target: δ-opioid receptor; details: cited from earlier work

## CC[N+]1=C(C=CC=CC=C2N(CCCCCC(=O)NCCN3C(=O)CC(SCCC(=O)NCCCC[C@H](NC(=O)[C@@H]4Cc5ccccc5CN4C(=O)[C@@H](N)Cc4c(C)cc(O)cc4C)C(=O)O)C3=O)c3ccc(S(=O)(=O)O)cc3C2(C)C)C(C)(C)c2cc(S(=O)(=O)[O-])ccc21 (some centres unmarked) [Ligand 1]
[1]
  systemic distribution, fluorescence intensity maps: systemic presence of the compound with high intensity throughout the animal
[2]
  affinity of labeled ligand compared with unlabeled counterpart (ligand 6): equipotent to its unlabeled counterpart
[3]
  inhibitory potency, Ke: 0.037 ± 0.009 nM

## Dmt-Tic-Lys-NH2
[4]; reported radioligand binding assays, compared with TRF results
  Ki: 0.71 nM

## H-Dmt-Tic-Lys(Ac)-OH
[4]; δ-receptor affinity in radioligand binding assays
  Ki: 0.047 nM
